We go through 15 compounds from ChEMBL document CHEMBL4428101, “The Oncolytic Efficacy and in Vivo Pharmacokinetics of [2-(4-Chlorophenyl)quinolin-4-yl](piperidine-2-yl)methanol (Vacquinol-1) Are Governed by Distinct Stereochemical Features” (J Med Chem, 2016).

The source made the active and inactive calls. The calls are words filed in the database; no cut-off is given here.

The nature of data set [1]: Cytotoxicity against patient-derived U3013MG cells assessed as reduction in cell viability after 48 hrs by Celltiter-Glo reagent based assay. The following applies: Homo sapiens. The data set is classed as functional.
Data set [2] relates to U3013MG. In words: Cytotoxicity against patient-derived U3013MG cells assessed as induction of catastrophic vacuolization at 5 uM after 4 to 8 hrs by light microscopy. The conditions noted are these: Homo sapiens. The data set is classed as functional, cell-based. In outline: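 U3013 glioblastoma cells in 384-well plates were examined by light microscopy at 4 h intervals for large lucent intracellular vacuoles, with bright-field imaging at 37 °C, 5% CO2.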

Data set [3] can be described thus: Half life in NMRI mouse plasma at 20 mg/kg, po administered as single dose through gavage by UPLC-MS/MS analysis. In kind it is ADME, organism-based. In outline: (§1)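 Single dose to male NMRI mice, i.v. tail vein under light isoflurane or p.o. gavage without anesthesia. Blood by orbital plexus into EDTA, plasma by centrifugation at +4 °C; brains homogenized in 4 mL PBS (pH 7.4) per g. Sampled 15 min to 144 h, n = 3 per time point. UPLC-MS/MS with internal standard; noncompartmental analysis of composite mean profiles using nominal times and doses.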

Data set [4] is described as follows: Tlast in NMRI mouse plasma at 2 mg/kg, iv administered as single dose by UPLC-MS/MS analysis. The conditions noted are these: in vivo. The data set is classed as ADME, organism-based. In outline:
as §1

Data set [5] is described as follows: CNS toxicity in NMRI mouse at 2 mg/kg, iv administered as single dose up to 144 hrs. The data set is classed as organism-based. The conditions noted are these: in vivo.
A short description of data set [6]: Toxicity in 2 days post fertilized zebra fish embryo orthotopically xenografted with GFP-labeled human U3013MG cells assessed as larval development defect at 30 uM. Also on record: species or system Danio rerio. The conditions noted are these: zebrafish, 48 h.
Data set [7] can be described thus: Oral bioavailability in NMRI mouse brain at 20 mg/kg administered as single dose through gavage measured after 144 hrs by UPLC-MS/MS analysis. In kind it is ADME, organism-based. The essentials:
as §1

Data set [8] is described as follows: CNS toxicity in NMRI mouse at 20 mg/kg, po administered as single dose through gavage up to 144 hrs. The data set is classed as organism-based. The following applies: in vivo.
Data set [9] in a line: Cmax in NMRI mouse brain at 2 mg/kg, iv administered as single dose measured after 144 hrs by UPLC-MS/MS analysis. Also on record: dose 2 mg/kg, route intravenous. The data set is classed as ADME, organism-based. The essentials: as §1
Data set [10] can be described thus: Toxicity in NMRI mouse assessed as drug tolerance at 20 mg/kg, po administered as single dose through gavage up to 144 hrs. The data set is classed as organism-based. The following applies: in vivo.
Data set [11] can be described thus: Half life in NMRI mouse brain at 20 mg/kg, po administered as single dose through gavage by UPLC-MS/MS analysis. In kind it is ADME, organism-based. In outline: as §1
Data set [12] can be described thus: Tlast in NMRI mouse brain at 2 mg/kg, iv administered as single dose by UPLC-MS/MS analysis. In kind it is ADME, organism-based. The following applies: in vivo. The essentials: as §1
Data set [13] in a line: AUClast in NMRI mouse plasma at 2 mg/kg, iv administered as single dose measured up to 144 hrs post dose by UPLC-MS/MS analysis. In kind it is ADME, organism-based. Also on record: time < 144 hr, dose 2 mg/kg, route intravenous. The essentials:
as §1

The subject of data set [14] is U3013MG. Kind of data set: Antitumor activity against GFP-labeled human U3013MG cells orthotopically xenografted in 2 days post fertilized zebra fish embryo assessed as reduction in tumor cells at 30 uM measured 6 days post transplantation by fluorescence assay. The data set is classed as functional, cell-based. In outline:
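U3013 cells labeled with Cell Tracker Green; about 3000 cells injected into the brain ventricle of 2 dpf Mitfa-morpholino larvae. Three embryos per well in 200 μL egg water holding compound or 0.1% DMSO, renewed every 6 h. Imaged 6 days post-transplantation; tumor burden from GFP fluorescence intensity and counts of larvae with grafted cells.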

Data set [15] in a line: Tlast in NMRI mouse plasma at 20 mg/kg, po administered as single dose through gavage by UPLC-MS/MS analysis. In kind it is ADME, organism-based. The following applies: in vivo. The essentials: as §1
Data set [16] in a line: Tlast in NMRI mouse brain at 20 mg/kg, po administered as single dose through gavage by UPLC-MS/MS analysis. The data set is classed as ADME, organism-based. The conditions noted are these: in vivo. In outline:
as §1

Data set [17] is described as follows: Systemic toxicity in NMRI mouse at 2 mg/kg, iv administered as single dose up to 144 hrs. The data set is classed as organism-based. The conditions noted are these: in vivo.
A short description of data set [18]: Systemic toxicity in NMRI mouse at 20 mg/kg, po administered as single dose through gavage up to 144 hrs. In kind it is organism-based. The conditions noted are these: in vivo.
Data set [19] is described as follows: AUClast in NMRI mouse plasma at 20 mg/kg, po administered as single dose through gavage measured up to 144 hrs post dose by UPLC-MS/MS analysis. The data set is classed as ADME, organism-based. Also on record: dose 20 mg/kg, time < 144 hr, route oral. In outline:
as §1

A short description of data set [20]: Fraction unbound in NMRI mouse plasma at 5 uM by LC-MS based equilibrium dialysis method. The data set is classed as ADME, cell-free. In outline: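 Equilibrium dialysis across a semipermeable membrane, 100% mouse plasma against pH 7.4 buffer, 5 μM compound at 0.5% final DMSO, 37 °C. Both sides sampled after equilibration. Duplicate incubations, reported as averages.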

Data set [21] can be described thus: AUClast in NMRI mouse brain at 20 mg/kg, po administered as single dose through gavage measured after 144 hrs by UPLC-MS/MS analysis. The data set is classed as ADME, organism-based. Also noted: dose 20 mg/kg, time < 144 hr, route oral. The essentials: as §1
A short description of data set [22]: AUClast in NMRI mouse brain at 2 mg/kg, iv administered as single dose measured after 144 hrs by UPLC-MS/MS analysis. In kind it is ADME, organism-based. Also noted: dose 2 mg/kg, time < 144 hr, route intravenous. In outline:
as §1

A short description of data set [23]: Toxicity in 2 days post fertilized zebra fish embryo assessed as effect on larval development up to 50 uM. The conditions noted are these: zebrafish, 48 h. Also on record: species or system Danio rerio. The essentials:
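Zebrafish embryos were exposed to rising concentrations up to 50 μM or to vehicle, and larval development was scored visually at 2 days post-fertilization.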

Data set [24] can be described thus: Toxicity in NMRI mouse assessed as drug tolerance at 2 mg/kg, iv administered as single dose up to 144 hrs. In kind it is organism-based. The following applies: in vivo.
Data set [25] in a line: Cmax in NMRI mouse brain at 20 mg/kg, po administered as single dose through gavage measured after 144 hrs by UPLC-MS/MS analysis. The data set is classed as ADME, organism-based. Also on record: dose 20 mg/kg, route oral. In outline:
as §1

Data set [26] in a line: Ratio of drug level in NMRI mouse brain to plasma at 2 mg/kg, iv or 20 mg/kg, po administered as single dose through gavage measured up to 144 hrs post dose by UPLC-MS/MS analysis. In kind it is ADME, organism-based. The following applies: brain and plasma, read-out: BPR. The essentials: as §1
A short description of data set [27]: Half life in NMRI mouse brain at 2 mg/kg, iv administered as single dose by UPLC-MS/MS analysis. In kind it is ADME, organism-based. The essentials: as §1
A short description of data set [28]: Cytotoxicity against patient-derived U3013MG cells assessed as reduction in cell viability by Celltiter-Glo reagent based assay. The following applies: Homo sapiens. In kind it is functional.
Data set [29] in a line: Half life in NMRI mouse plasma at 2 mg/kg, iv administered as single dose by UPLC-MS/MS analysis. In kind it is ADME, organism-based. In outline:
as §1

With `OC(c1cc(-c2ccc[nH]2)nc2ccccc12)C1CCCCN1` (stereo not given), the IC50 in data set [1] was greater than 50 µM.

On to `Cc1ccc(-c2cc([C@@H](O)[C@@H]3CCCCN3)c3ccccc3n2)cc1C#N` (relative stereo), for which, in data set [1], the concentration for half-maximal inhibition (IC50) was 32.1 µM.

Consider `O[C@H](c1cc(-c2ccc(C(F)(F)F)cc2)nc2ccccc12)[C@@H]1CCCCN1` (relative stereo), for which the IC50 in data set [1] is 13.5 µM.

Take `O[C@@H](c1cc(-c2ccc(Cl)cc2)nc2ccccc12)[C@@H]1CCCCN1` (single isomer, unassigned): the outcome in data set [2] was inactive. In addition, the IC50 in data set [1] came out at 9.91 µM.

For the compound `OC(c1cc(-c2ccsc2)nc2ccccc12)C1CCCCN1` (stereo not given), the IC50 in data set [1] turned out to be 26.5 µM.

Regarding `OC(c1cc(-c2ccncc2)nc2ccccc12)C1CCCCN1` (stereo not given), the IC50 in [1] is greater than 50 µM.

Take `O[C@H](c1cc(-c2ccc(C(F)(F)F)nc2)nc2ccccc12)[C@@H]1CCCCN1` (relative stereo): the IC50 in data set [1] is 38 µM.

In the case of `O[C@H](c1cc(-c2ccc(Cl)cc2)nc2ccccc12)[C@@H]1CCCCN1`, the half-life in [3] is 81 h; in data set [11], 65 h; in data set [27] it was 72 h. The Tlast in [4], in [12], in data set [15] and in [16] was 144 h each time. In addition, the Activity entry in data set [5], in data set [6], in data set [8], in [10], in [17] and in data set [18] was “Non-Toxic” each time. Moreover, the Activity result in data set [23] and in data set [24] was “Non-Toxic” throughout. The same compound returned a bioavailability in data set [7] of 75.2%. In addition, the result in data set [2] and in data set [14] was Active. In addition, the Cmax in data set [9] was 1970 ng/mL; in data set [25] it was 4840 ng/mL. The AUC(0-t) at 144 h was determined as 62 µg·h/mL in data set [13], 246 µg·h/mL in data set [19], 400 µg·h/mL in data set [21] and 53.1 µg·h/mL in data set [22]. Also, the fraction unbound at 5 µM in data set [20] was 0.0137. Besides, the IC50 in data set [1] was 3.79 µM. For the same compound, in data set [26], the Kp at 144 h was found to be 2.

Regarding `CCCN(CCC)C(=O)c1ccc(-c2cc([C@@H](O)[C@@H]3CCCCN3)c3ccccc3n2)cc1` (relative stereo), the IC50 in data set [1] turned out to be 35.4 µM.

Regarding `Cc1ccc(-c2cc(C(O)C3CCCCN3)c3ccccc3n2)o1` (stereo not given), the 50% inhibitory concentration (IC50) in [1] was greater than 50 µM.

Consider `O[C@H](c1cc(-c2ccc(Cl)cc2)nc2ccccc12)[C@H]1CCCCN1` (single isomer, unassigned), for which the outcome in data set [2] was inactive. Moreover, the IC50 in data set [1] amounted to 10.5 µM.

As for `OC(c1cc(-c2ccc(Cl)cc2)nc2ccccc12)C1CCCCN1` (stereo not given), the IC50 in [28] came to 3.14 µM.

On to `Cc1noc(C)c1-c1cc(C(O)C2CCCCN2)c2ccccc2n1` (stereo not given), for which the IC50 in data set [1] was greater than 50 µM.

For the compound `OC(c1cc(-c2cncnc2)nc2ccccc12)C1CCCCN1` (stereo not given), the IC50 in data set [1] is greater than 50 µM.

With `O[C@@H](c1cc(-c2ccc(Cl)cc2)nc2ccccc12)[C@H]1CCCCN1`, the half-life in [3] was 69 h; in [11], 96 h; in [29], 48 h; in [27], 67 h. Also, the Tlast in data set [4], in [12], in data set [15] and in [16] was 144 h in each case. For the same compound, the Activity result in data set [5], in data set [8], in data set [10], in [17], in [18] and in data set [24] was “Non-Toxic” each time. This compound gave a bioavailability in [7] of 89%. In addition, the Cmax turned out to be 777 ng/mL in data set [9] and 1490 ng/mL in data set [25]. Besides, the AUC(0-t) at 144 h was 14.1 µg·h/mL in data set [13], 183 µg·h/mL in [19], 157 µg·h/mL in data set [21] and 12.2 µg·h/mL in [22]. The compound further showed a fraction unbound at 5 µM in data set [20] of 0.0059. Further, in [1], the IC50 amounted to 3.46 µM.
